The text below walks through data of ChEMBL document CHEMBL4513216, “Probing the Open Global Health Chemical Diversity Library for Multistage-Active Starting Points for Next-Generation Antimalarials” (ACS Infect Dis, 2020).

The structures appear in SMILES notation.

This data set in a line: Toxicity liver stage against HepG2, at 10uM. The data set is classed as cell-based. More on the design: test concentration 10 uM, cell line HepG2-A16-CD81EGFP. To be noted: human, HepG2-A16-CD81EGFP cells; read-out: INHIBITION
In outline: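 Uninfected HepG2-A16-CD81EGFP cells, 3 × 10^3 per well, 1536-well, plated on prespotted compound at 10 μM final, parasite-free screening media added to match infected plates; puromycin 10 μM positive, DMSO 0.5% negative; run in parallel with 48 h PbLuc assay at 37 °C, 5% CO2; viability by CellTiter-Glo luminescence, normalized to controls.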

Consider `CCOCC1CCN(C(=O)C(c2ccc(F)cc2)N(C)C)CC1` (stereo unspecified), for which the cytotoxicity at 10 µM came to 1.31%.

On to `Cc1n[nH]cc1C(=O)N1CCCC1c1cc[nH]n1` (stereo unspecified), for which the cytotoxicity at 10 µM is -23.1%.

Turning to `CCCc1nc(C(=O)N2C[C@H](CO)C[C@H](CN3CCOCC3)C2)cs1`, the cytotoxicity at 10 µM is 3.79%.

Take `COc1ncnc2c1CCN(c1cc(C(F)(F)F)ncn1)CC2`: the cytotoxicity at 10 µM was -1.42%.

In the case of `CN(Cc1ccccc1CN1CCCC1)C(=O)c1c(O)cccc1O`, the cytotoxicity at 10 µM is -5.84%.

`Cn1cc(C(C)(O)CNc2ccc(Cl)c(C#N)n2)cn1` (stereo unspecified): the cytotoxicity at 10 µM turned out to be 3.97%.

In the case of `Cc1ccc([C@]2(O)CC[C@H]3CN(Cc4cccc(F)c4F)C[C@H]32)nc1`, the cytotoxicity at 10 µM was -8.38%.

Turning to `CC(CCc1ccccc1)NC(=O)CN1CCOCC1` (stereo unspecified), the cytotoxicity at 10 µM was determined as 4.17%.

Consider `COC(=O)CCCn1ccnc1-c1ccccc1`, for which the cytotoxicity at 10 µM was -4.65%.

Turning to `O=C(CCS(=O)(=O)c1ccccc1)NCCCn1cccn1`, the cytotoxicity at 10 µM is 12%.

Take `COc1ccc2c(c1)OCC(CNC(=O)CCc1c(C)n[nH]c1C)C2` (stereo unspecified): the cytotoxicity at 10 µM is -48.5%.

Take `CN1C(=O)C2(NC(=O)c3ccccc3O2)c2ccccc21` (stereo unspecified): the cytotoxicity at 10 µM is -7.65%.

Consider `O=C(c1sccc1C1CC1)N1CCCN(Cc2cscn2)CC1`, for which the cytotoxicity at 10 µM was -14.7%.

With `CC(C)N(Cc1nccn1C)C(=O)c1cc(Cl)c[nH]c1=O`, the cytotoxicity at 10 µM was -0.723%.

Regarding `CN(C)CC(=O)N1CCC2(CC1)COCCN(c1ncccn1)C2`, the cytotoxicity at 10 µM was 5.38%.

Take `Fc1cnc(N2CC3(CCN(Cc4ccsc4)C3)C2)nc1`: the cytotoxicity at 10 µM is -84.4%.

On to `O=C1NCCN1C1CCN(Cc2nc(-c3ccc(F)cc3)no2)CC1`, for which the cytotoxicity at 10 µM is 44.1%.

Consider `Cc1nc(-c2ccsc2)sc1C(=O)N1CCn2c(C)nnc2C1`, for which the cytotoxicity at 10 µM is -3.29%.

With `Cc1noc([C@@H]2CC[C@@H]3[C@@H](CCN3S(=O)(=O)c3ccccc3)O2)n1`, the cytotoxicity at 10 µM amounted to 2.43%.

In the case of `COc1cc(-c2nc(N)n[nH]2)cc(OC)c1OC`, the cytotoxicity at 10 µM was -10.2%.

Consider `Cc1cnc(CN(Cc2cccc(O)c2)CC2CC2)cn1`, for which the cytotoxicity at 10 µM is 16.7%.

With `COCCN(C)CCN1CC2(CCN(C(=O)C3CCOC3)CC2)OC1=O` (stereo unspecified), the cytotoxicity at 10 µM was -21.8%.

As to `O=C1CNc2ncnc(N3CCN(Cc4cccc(F)c4)CC3)c2N1`, the cytotoxicity at 10 µM was determined as 7.88%.

Take `COc1ccc(CN(C)C(=O)NCc2c(C)cc(C)nc2OC)cc1`: the cytotoxicity at 10 µM is -7.11%.

As to `O=C1CC(c2ccsc2)c2snc(C(=O)O)c2N1` (stereo unspecified), the cytotoxicity at 10 µM is -0.772%.

`O=C(NCC(F)(F)F)C1CN(C(=O)c2cnccn2)C1`: the cytotoxicity at 10 µM came to 2.24%.

With `Cn1cc(CNC2CCc3ncnn3C2)c(-c2ccncc2)n1` (stereo unspecified), the cytotoxicity at 10 µM is -8.55%.

Consider `CC1=Nc2c(c(=O)[nH]n2C2CCCC2)C(c2cccnc2)S1` (stereo unspecified), for which the cytotoxicity at 10 µM was -0.955%.

On to `CN(C)CCNC(=O)c1ccc(OC2CCN(S(C)(=O)=O)CC2)c(Cl)c1`, for which the cytotoxicity at 10 µM was found to be 1.33%.

As to `c1cnc(N2C[C@H]3CCN(CCN4CCCC4)C[C@H]3C2)cn1`, the cytotoxicity at 10 µM is -114%.

On to `Cc1nc(C)c(C(=O)NCCNc2cc(N3CCCC3)ncn2)s1`, for which the cytotoxicity at 10 µM was -73.4%.

`NC(=O)C1(CCCc2ccccn2)CCCN(c2ncccn2)C1` (stereo unspecified): the cytotoxicity at 10 µM is -5.69%.

Consider `COc1ccc(Cc2ncc3c(n2)CN(C(=O)CCO)C3)cc1`, for which the cytotoxicity at 10 µM worked out at 2.37%.

In the case of `CC(NC(=O)NCCCn1cncn1)c1ccc(C(F)(F)F)cc1` (stereo unspecified), the cytotoxicity at 10 µM was -7.1%.

Consider `CCCn1ccc(C(=O)N2CCOC(c3nc(-c4cccs4)no3)C2)n1` (stereo unspecified), for which the cytotoxicity at 10 µM was 8.54%.

Take `CS(=O)(=O)CCN1CCCC1c1noc(C2CC2)n1` (stereo unspecified): the cytotoxicity at 10 µM is -6.82%.

For `Cc1ncsc1C(=O)NC1CCN(Cc2ccc(C(N)=O)cc2)CC1`, the cytotoxicity at 10 µM is -15%.

`Cc1nc(O)c2nnn(C[C@H]3CCCN3C(=O)c3ccccc3F)c2n1`: the cytotoxicity at 10 µM is -20.4%.

As for `Cc1noc(C)c1CC(=O)NCC(C)N1CCOCC1` (stereo unspecified), the cytotoxicity at 10 µM was -52%.

`CC(C)CCN1CCNC(=O)C1CC(=O)N1CCc2sccc2C1` (stereo unspecified): the cytotoxicity at 10 µM was -7.01%.

In the case of `CN(CCC(F)(F)F)c1nc2ccccc2c(=O)[nH]1`, the cytotoxicity at 10 µM was -5.11%.

Regarding `CCOc1ncccc1NC(=O)N1CCCC1c1cc(C)no1` (stereo unspecified), the cytotoxicity at 10 µM was 0.87%.

Consider `Cc1nnc(CN2CCN(C)C3(CCC(=O)N(CCO)CC3)C2)s1` (stereo unspecified), for which the cytotoxicity at 10 µM was -14.9%.

As to `COCCCNc1c(-c2ccc(Cl)cc2)c(=O)c1=O`, the cytotoxicity at 10 µM came out at 39.2%.

Take `Cn1cc(C2CC3(CCN(C(=O)c4ccsc4)CC3)NC2=O)cn1` (stereo unspecified): the cytotoxicity at 10 µM was -3.7%.

In the case of `COc1cc(C2c3c(n[nH]c3C)N=C3COC(=O)C32)cc(Br)c1O` (stereo unspecified), the cytotoxicity at 10 µM amounted to 75.4%.

Regarding `Cc1nc(N2CCC3(CCCN(C(C)C)C3=O)C2)c2sccc2n1` (stereo unspecified), the cytotoxicity at 10 µM was found to be 18.6%.

Turning to `Cn1cc(C2(C)CN(Cc3ccc(O)c(Cl)c3)CCO2)cn1` (stereo unspecified), the cytotoxicity at 10 µM was -4.12%.

With `Cc1nc[nH]c1CN1CCC(C2CCN(CCc3ccccc3)C2)CC1` (stereo unspecified), the cytotoxicity at 10 µM is -3.52%.

`CCCn1cc(CN2CCCC2c2nccc(CN(C)C)n2)cn1` (stereo unspecified): the cytotoxicity at 10 µM is 19.7%.

On to `c1cc(CNCC2OCCc3cn(CC4CCOCC4)nc32)ccn1` (stereo unspecified), for which the cytotoxicity at 10 µM was 3.68%.

On to `CN(C)C(=O)CN1C[C@H]2CCN(C(=O)c3ccncc3)CC[C@H]2S1(=O)=O`, for which the cytotoxicity at 10 µM is -1.55%.

For `Cc1nc(NC(=O)C(C)N2CCN(c3ccccc3F)CC2)sc1C` (stereo unspecified), the cytotoxicity at 10 µM was -0.879%.

On to `Cc1cc(C[C@@H]2COC[C@@H]2NC(=O)CN2CCCC2)on1`, for which the cytotoxicity at 10 µM was -30.2%.

Turning to `Fc1ccc(OCCCNC2=NCCN2)cc1`, the cytotoxicity at 10 µM was 5.08%.

As for `CCN(CC)c1ccc2ccc(C(=O)NC3CC3)cn12`, the cytotoxicity at 10 µM was -2.6%.

Take `O=C(CN1CCc2onc(-c3ccccc3F)c2C1)NC1CC1`: the cytotoxicity at 10 µM was determined as 14.6%.

In the case of `COCC(=O)N1CC[C@@H]2O[C@H](COCc3ccncc3)CC[C@@H]21`, the cytotoxicity at 10 µM was 2.6%.

For the molecule `NC(CC1CCCC1)c1ccccc1` (stereo unspecified), the cytotoxicity at 10 µM amounted to 5.76%.

`Cc1ccc(CN(C(=O)NCCNC(=O)c2cccnc2)C(C)C)o1`: the cytotoxicity at 10 µM is -6.06%.

Take `CCNc1nc(N(C)C)nc(-n2cnc(SC)n2)n1`: the cytotoxicity at 10 µM amounted to 2.22%.

With `CSc1ccc(NC(=O)Cn2cc(N)cn2)cc1`, the cytotoxicity at 10 µM stood at 0.14%.

For `COc1ccc(CN2CCN(S(=O)(=O)c3cc(C(=O)O)cs3)CC2)cc1`, the cytotoxicity at 10 µM stood at 2.03%.

As for `COc1ccc(N2CCN(CC(O)c3ccc(C)cc3C)CC2)cc1` (stereo unspecified), the cytotoxicity at 10 µM came to 11.8%.

Take `CN(C)c1ccc(CNc2cncc(-n3cccn3)n2)cc1`: the cytotoxicity at 10 µM is -7.31%.

Turning to `Cc1cc(C)n(CC2CCCN2C(=O)c2cccc3c2OCCO3)n1` (stereo unspecified), the cytotoxicity at 10 µM was -11.8%.

For the molecule `CCCc1nnc(N2C[C@@H](C)[C@@](C)(O)C2)s1`, the cytotoxicity at 10 µM came out at 1.22%.

As for `CC(C)NC(=O)[C@@H]1C[C@@H](N)CN1C(=O)CCSCc1ccccc1`, the cytotoxicity at 10 µM came out at 0.719%.

For `CCCc1noc(CNC2CCCN(Cc3noc(C4CC4)n3)C2)n1` (stereo unspecified), the cytotoxicity at 10 µM is -13.5%.

On to `CCc1nc2ccccc2n1C(CC)C(=O)N(C)Cc1nc(C)c[nH]1` (stereo unspecified), for which the cytotoxicity at 10 µM is -2.53%.

As to `COC(C)c1noc(CN(C)c2ncc(Br)cn2)n1` (stereo unspecified), the cytotoxicity at 10 µM was -1.26%.

On to `c1ccc(N2CC[C@@H]3CN(Cc4ccncc4)CCO[C@@H]3C2)cc1`, for which the cytotoxicity at 10 µM came to 9.49%.

As to `O=C(c1csc(Br)c1)N1CCCC(n2ccnc2)C1` (stereo unspecified), the cytotoxicity at 10 µM came to 3.51%.

For the molecule `CCN(C)C(=O)Cn1c(-c2ccco2)nn(-c2ccccc2OC)c1=O`, the cytotoxicity at 10 µM turned out to be 0.832%.

On to `Cc1ccc(CN2C[C@@H]3COC[C@H](NS(C)(=O)=O)[C@@H]3C2)o1`, for which the cytotoxicity at 10 µM came out at 0.415%.

As for `O=C(c1cccc(Cn2ccnc2)c1)N1CCCC(n2cccn2)C1` (stereo unspecified), the cytotoxicity at 10 µM was -0.603%.

In the case of `Cn1cc(NS(=O)(=O)c2ccc(F)c(F)c2)ccc1=O`, the cytotoxicity at 10 µM is -9.59%.

In the case of `C[C@@H]1CN(C(=O)NC2CC2)C[C@]12CCN(c1ccsc1)C2=O`, the cytotoxicity at 10 µM amounted to 0.77%.

In the case of `Cn1cc(N2CCC3(CCN(C(=O)c4cccn4C)C3)C2=O)cn1` (stereo unspecified), the cytotoxicity at 10 µM was found to be 2.93%.

As to `COCCCN(C)[C@@H]1c2ccccc2C2(CCNCC2)[C@H]1O`, the cytotoxicity at 10 µM came out at 1.73%.

In the case of `CC(=O)N1CCN(C(=O)c2ccc3ccn(C)c3c2)CC1`, the cytotoxicity at 10 µM is -0.173%.

Consider `CCN(C)c1ncnc2c1CCN(c1ccc(C)nn1)CC2`, for which the cytotoxicity at 10 µM is -94.7%.

For `CN1C[C@H]2CC[C@@H](C1)N(Cc1ccccc1OCCN1CCOCC1)C2`, the cytotoxicity at 10 µM is -3%.

With `Cc1cc(C)cc(CNC(C)c2c(C)nn(C)c2C)c1` (stereo unspecified), the cytotoxicity at 10 µM stood at 5.14%.

With `Cc1ccc(-c2ccc(C(=O)NCCC(=O)N(C)C)c(F)c2)cc1`, the cytotoxicity at 10 µM is -0.0916%.

Turning to `COCc1ccc(C(=O)N2CCCN(C(=O)OCC(C)C)CC2)cc1`, the cytotoxicity at 10 µM was found to be 13.4%.

Consider `Cn1ncc2c(=O)[nH]c(CN3CCCC3c3cccs3)nc21` (stereo unspecified), for which the cytotoxicity at 10 µM was -4.43%.

As for `O=C(NCCN1CCOCC1)c1cnc(Cc2ccc(F)cc2)s1`, the cytotoxicity at 10 µM is 16.7%.

For the molecule `CCn1ccnc1CN1CCN(CCc2ccncc2)CC1C` (stereo unspecified), the cytotoxicity at 10 µM is -3.04%.

As to `CN(C)S(=O)(=O)NC1CCCc2c1cnn2-c1ccc(C(C)(C)C)cc1` (stereo unspecified), the cytotoxicity at 10 µM came out at 42.5%.

For the molecule `Cc1nc(CN(C)C(=O)NC(C)c2ccc3c(c2)OCCO3)cs1` (stereo unspecified), the cytotoxicity at 10 µM is -4.45%.

For `Cc1cc(CN2CCN(C(=O)NC(C)c3ccc(C)o3)CC2)on1` (stereo unspecified), the cytotoxicity at 10 µM is -8.72%.

Consider `COC(=O)c1cccnc1N1CCC(Oc2cccc(F)c2)CC1`, for which the cytotoxicity at 10 µM is 3.31%.

With `Cc1csc(N2CCN(C(=O)C(C(C)C)n3cncn3)CC2)n1` (stereo unspecified), the cytotoxicity at 10 µM is -13.1%.

In the case of `CC(C)c1nccc(CN(C)Cc2cccc(-n3cccn3)c2)n1`, the cytotoxicity at 10 µM was -2.44%.

For the molecule `CNc1cncc(C2CCCN2Cc2ccccn2)n1` (stereo unspecified), the cytotoxicity at 10 µM was determined as 0.0241%.
